This note sets out measurements from ChEMBL document CHEMBL1126697, “Bis(heteroaryl)piperazine (BHAP) reverse transcriptase inhibitors: structure-activity relationships of novel substituted indole analogues and the identification of 1-[(5-methanesulfonamido-1H-indol-2-yl)-carbonyl]-4-[3- [(1-methylethyl)amino]-pyridinyl]piperazine monomethanesulfonate (U-90152S), a …” (J Med Chem, 1993).

In assay [1] the target is Human immunodeficiency virus type 1 reverse transcriptase (Human immunodeficiency virus 1, UniProt Q72547). Description: In vitro inhibition of HIV-1 reverse transcriptase.
Assay [2] is described as follows: Cytotoxic concentration against PBMC cells. The assay is classed as functional. The conditions noted are these: Homo sapiens. The gist of the method:
(§1)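 PBMC (1×10^6 cells) infected with inoculum containing 1 ng p24 of HIV-1 D34 isolate. Supernatant p24 measured 4 days after infection. Four drug concentrations, 10-fold dilution series. ED50 given as a range when it fell between dilutions. Viability by mitogen-stimulated cell proliferation. Mesylate salts used in this assay.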

The test system of assay [3] is Human immunodeficiency virus 1. Kind of assay: Inhibition of HIV-1 D34 replication in human peripheral blood mononuclear cells. The format is functional. The conditions noted are these: read-out: ED50 (the source's name). The method, boiled down: as §1
A further assay deals with MT2. Kind of assay: Cytotoxic concentration against MT-2 cells. The format is functional. The conditions noted are these: Homo sapiens. The method, boiled down: (§2)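 HIV-1 IIIb infected MT-2 cells at multiplicity of infection 0.001. Syncytium formation scored 4 days post-infection, at peak viral cytopathic effect. Three drug concentrations, 10-fold dilution series. ED50 given as a range when it fell between dilutions. Viability by trypan blue exclusion.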

The target in assay [4] is Human immunodeficiency virus type 1 reverse transcriptase (Human immunodeficiency virus 1) (UniProt Q72547). Kind of assay: In vitro inhibition of HIV-1 reverse transcriptase at 100 uM.
Assay [5] has as its system Human immunodeficiency virus 1. Description: Inhibition of HIV-1 IIIB replication in MT2 (human lymphocyte) cells. The format is functional. The conditions noted are these: Human immunodeficiency virus 1, MT2; read-out: ED50 (the source's name). The gist of the method: as §2
Assay [6] deals with Human immunodeficiency virus 1. Description: Inhibition of HIV-1 replication in human lymphocytes [peripheral blood mononuclear cells (PBMC)/D34 was determined as effective dose. The assay is classed as functional. The settings on record: read-out: ED50 (the source's name). The gist of the method:
as §1

Where a name gives a salt, the structure may show the parent alone. Where only a bound is given, the exact number is not on record here.

As for `CC(C)Nc1cccnc1N1CCN(C(=O)c2cc3cc(N)ccc3[nH]2)CC1`, the IC50 (as a rule, the concentration that gives 50% inhibition) in assay [1] was found to be 1000 nM. The CC50 (in assay [2]; in the assay on MT2) was greater than 10000 nM in each case. The EC50 in assay [3] turned out to be 10 nM. The inhibition (commonly the drop in the measured response relative to a control, in per cent) in assay [4] amounted to 94%.

The compound `CCNc1cccnc1N1CCN(C(=O)c2cc3ccccc3[nH]2)CC1` returned an IC50 in assay [1] of 4000 nM. Moreover, the CC50 (in assay [2]; with MT2) was greater than 10000 nM throughout. Moreover, the results for the EC50 in assay [3] and in assay [5] were 10 nM and 300 nM, respectively. This compound also came in with an inhibition in assay [4] of 96%.

`CC(C)Nc1cccnc1N1CCN(C(=O)c2cc3cc(N(C)S(C)(=O)=O)ccc3[nH]2)CC1` registered an IC50 in assay [1] of 5600 nM. Also, the CC50 (in assay [2]; in the assay on MT2) was greater than 10000 nM throughout. Besides, the EC50 in assay [3] is 1 nM. The compound also had an inhibition in assay [4] of 95%.

In the case of `CCNc1cccnc1N1CCN(C(=O)c2cc3cc(OC)ccc3[nH]2)CC1` [ATEVIRDINE MESYLATE], the CC50 (in assay [2]; in the assay with MT2) was greater than 10000 nM each time. Besides, the results for the EC50 in assay [3] and in assay [5] were 1 nM and less than 200 nM, respectively. Besides, the inhibition in assay [4] is 92%.

Turning to `COC(=O)Nc1ccc2[nH]c(C(=O)N3CCN(c4ncccc4NC(C)C)CC3)cc2c1`, the IC50 in assay [1] was determined as 2500 nM. The CC50 (in assay [2]; in the assay with MT2) was greater than 10000 nM throughout. Moreover, in assay [3], the EC50 stood at 0.1 nM. In addition, the inhibition in assay [4] stood at 96%.

With `CC(C)Nc1cccnc1N1CCN(C(=O)c2cc3ccc(F)cc3[nH]2)CC1`, the IC50 in assay [1] was 4400 nM. The CC50 (in assay [2]; in the assay with MT2) was greater than 10000 nM in each case. Besides, the values for the EC50 in assay [3] and in assay [5] were 1 nM and 260 nM, respectively. For the same compound, in assay [4], the inhibition came out at 96%.

As for `CC(=O)Nc1ccc2[nH]c(C(=O)N3CCN(c4ncccc4NC(C)C)CC3)cc2c1`, in assay [1], the IC50 came to 1800 nM. For the same compound, the CC50 (in assay [2]; in the assay on MT2) was greater than 10000 nM throughout. The EC50 was 10 nM in assay [3] and greater than 10000 nM in assay [5]. This compound came in with an inhibition in assay [4] of 94%.

For `CC(C)Nc1cccnc1N1CCN(C(=O)c2cc3ccc(CO)cc3[nH]2)CC1`, the IC50 in assay [1] came out at 760 nM. The CC50 (in assay [2]; with MT2) was greater than 10000 nM in each case. Further, the figures for the EC50 in assay [3] and in assay [5] were 1 nM and less than 250 nM, respectively. Besides, in assay [4], the inhibition is 98%.

`CC(C)Nc1cccnc1N1CCN(C(=O)c2cc3ccccc3[nH]2)CC1`: the IC50 in assay [1] is 1200 nM. For the same compound, the CC50 (in assay [2]; with MT2) was greater than 10000 nM in each case. Also, the EC50 amounted to 1 nM in assay [3] and 300 nM in assay [5]. In assay [4], this compound gave an inhibition of 96%.

Consider `Cc1cn([C@H]2C[C@H](N=[N+]=[N-])[C@@H](CO)O2)c(=O)[nH]c1=O` [ZIDOVUDINE], for which the CC50 (in assay [2]; with MT2) was greater than 10000 nM throughout. The EC50 in assay [3] came to 1 nM; in assay [5], 70 nM.

As to `CC(C)Nc1cccnc1N1CCN(C(=O)c2cc3ccc(C#N)cc3[nH]2)CC1`, the IC50 in assay [1] was found to be 3900 nM. Besides, the CC50 (in assay [2]; with MT2) was greater than 10000 nM in each case. The same compound came in with an inhibition in assay [4] of 74%.

Take `CC(C)Nc1cccnc1N1CCN(C(=O)c2cc3cc(O)ccc3[nH]2)CC1`: the IC50 in assay [1] is 1300 nM. Moreover, the CC50 (in assay [2]; in the assay with MT2) was greater than 10000 nM throughout. Besides, the EC50 in assay [3] was 1 nM; in assay [5], less than 260 nM. In assay [4], this compound came in with an inhibition of 98%.

Regarding `COc1ccc2cc(C(=O)N3CCN(c4ncccc4NC(C)C)CC3)[nH]c2c1`, 1300 nM corresponded to half-maximal inhibition in assay [1] (IC50). Also, the CC50 (in assay [2]; with MT2) was greater than 10000 nM throughout. Besides, the EC50 in assay [3] is 10 nM; in assay [5] it was less than 250 nM. In assay [4], this compound registered an inhibition of 97%.

For the compound `CC(C)Nc1cccnc1N1CCN(C(=O)c2cc3ccc(NS(C)(=O)=O)cc3[nH]2)CC1`, in assay [1], 500 nM corresponded to half-maximal inhibition (IC50). The CC50 (in assay [2]; in the assay on MT2) was greater than 10000 nM each time. Besides, the EC50 in assay [3] is 0.1 nM; in assay [5] it was less than 20 nM. This compound also yielded an inhibition in assay [4] of 98%.

`CC(C)Nc1cccnc1N1CCN(C(=O)c2cc3cc(NC(=O)C(F)(F)F)ccc3[nH]2)CC1` came in with an IC50 in assay [1] of 27000 nM. Besides, the CC50 (in assay [2]; in the assay with MT2) was greater than 10000 nM each time. Also, the figures for the EC50 in assay [3] and in assay [5] were 1 nM and 210 nM, respectively. The same compound returned an inhibition in assay [4] of 85%.

`CCNc1cccnc1N1CCN(C(=O)c2cc3cc(O)ccc3[nH]2)CC1` had an IC50 in assay [1] of 2000 nM. Also, the CC50 (in assay [2]; in the assay with MT2) was greater than 10000 nM in each case. Besides, the EC50 was determined as 270 nM in assay [5] and 10 nM in assay [6]. In assay [4], this compound yielded an inhibition of 89%.

Consider `CC(C)Nc1cccnc1N1CCN(C(=O)c2cc3cc(NS(=O)(=O)C(F)(F)F)ccc3[nH]2)CC1`, for which, in assay [1], half-maximal inhibition (IC50) required 8300 nM. The CC50 (in assay [2]; in the assay on MT2) was greater than 10000 nM throughout. Moreover, the EC50 was 100 nM in assay [3] and 200 nM in assay [5]. In assay [4], this compound registered an inhibition of 94%.

On to `CC(C)Nc1cccnc1N1CCN(C(=O)c2cc3ccc(C=O)cc3[nH]2)CC1`, for which the IC50 in assay [1] stood at 1400 nM. In addition, the CC50 (in assay [2]; in the assay on MT2) was greater than 10000 nM each time. Further, the EC50 in assay [3] is 0.1 nM; in assay [5], less than 260 nM. Also, in assay [4], the inhibition came out at 94%.

Regarding `CC(C)Nc1cccnc1N1CCN(C(=O)c2cc3cc(NS(C)(=O)=O)ccc3[nH]2)CC1` [DELAVIRDINE], the results for the CC50 (in assay [2]; in the assay on MT2) were greater than 10000 nM and greater than 30000 nM, respectively. The EC50 in assay [3] came to 0.1 nM; in assay [5], 10 nM.

Turning to `Cc1ccnc2c1NC(=O)c1cccnc1N2C1CC1` [NEVIRAPINE], the CC50 (in assay [2]; in the assay on MT2) was greater than 10000 nM in each case. For the same compound, the EC50 in assay [3] is 10 nM. The inhibition in assay [4] was 93%.

As for `CC(C)Nc1cccnc1N1CCN(C(=O)c2cc3ccc(O)cc3[nH]2)CC1`, half-maximal inhibition in assay [1] (IC50) required 1200 nM. Further, the CC50 (in assay [2]; in the assay on MT2) was greater than 10000 nM in each case. The same compound returned an inhibition in assay [4] of 97%.

For the compound `CC(C)Nc1cccnc1N1CCN(C(=O)c2cc3ccc(OS(C)(=O)=O)cc3[nH]2)CC1`, the IC50 in assay [1] was found to be 2200 nM. The CC50 (in assay [2]; in the assay on MT2) was greater than 10000 nM throughout. This compound also returned an inhibition in assay [4] of 97%.

`CC(C)Nc1cccnc1N1CCN(C(=O)c2cc3cc(OS(C)(=O)=O)ccc3[nH]2)CC1`: the IC50 in assay [1] was 5500 nM. The CC50 (in assay [2]; in the assay with MT2) was greater than 10000 nM in each case. The same compound yielded an inhibition in assay [4] of 97%.

`CC(C)Nc1cccnc1N1CCN(C(=O)c2cc3ccc(OCc4ccccc4)cc3[nH]2)CC1` had an IC50 in assay [1] of 37000 nM. In addition, the CC50 (in assay [2]; with MT2) was greater than 10000 nM throughout. Further, the EC50 in assay [3] was 100 nM. Also, the inhibition in assay [4] stood at 65%.

Regarding `CCc1cc(NCc2nc3c(Cl)ccc(Cl)c3o2)c(O)nc1C` [L-697661], the IC50 in assay [1] was 2700 nM. Besides, the CC50 (in assay [2]; with MT2) was greater than 10000 nM throughout. Also, the EC50 is less than 0.1 nM in assay [3] and less than 300 nM in assay [5]. This compound had an inhibition in assay [4] of 98%.

Regarding `CC(C)Nc1cccnc1N1CCN(C(=O)c2cc3cc(OCc4ccccc4)ccc3[nH]2)CC1`, it took 4300 nM to reach half-maximal inhibition in assay [1] (IC50). The CC50 (in assay [2]; with MT2) was greater than 10000 nM each time. In addition, the EC50 was 10 nM in assay [3] and less than 210 nM in assay [5]. This compound gave an inhibition in assay [4] of 74%.

`Cc1ccc2[nH]c(C(=O)N3CCN(c4ncccc4NC(C)C)CC3)cc2c1` came in with an IC50 in assay [1] of 34000 nM. The CC50 (in assay [2]; in the assay on MT2) was greater than 10000 nM throughout. In addition, the EC50 turned out to be 10 nM in assay [3] and 260 nM in assay [5]. This compound yielded an inhibition in assay [4] of 68%.
